Laboratory results published in ChEMBL document CHEMBL1157701, “Inhibition of IkB kinase and NF-kappaB by a novel synthetic compound SK 2009” (Bioorg Med Chem, 2010).
Activity calls are given as the source filed them. The rule behind the calls is not given here.

Experiments:
KBM5 [1] = experiment: Inhibition of TNF-alpha-induced NF-kappaB activation in human KBM5 cells at 100 uM treated for 12 hrs before TNFalpha challenge measured after 30 mins by EMSA relative to control; type: cell-based
Procedure, shortened: (§1)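 KBM-5 cells (1×10^6/mL) preincubated with compound for 12 h, then stimulated with 0.1 nM TNFα for 30 min. Nuclear extracts (15 μg protein) incubated with 16 fmol 32P-end-labeled 45-mer HIV LTR NF-κB oligonucleotide for 30 min at 37°C and resolved by EMSA. DMSO stock diluted in culture medium.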

[2] = Cytotoxicity against human KBM5 cells assessed as cell viability at 100 uM by trypan blue assay; type: cell-based; details: read-out: Activity
KBM5 [3] = experiment: Cytotoxicity against human KBM5 cells at 10 uM after 72 hrs by MTT assay; type: functional, cell-based
Procedure, shortened: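 MTT viability: KBM-5 cells (5000 per well) in triplicate with or without compound for 72 h at 37 °C. MTT (5 mg/ml in PBS) added for 2 h at 37 °C. Extraction buffer (20% SDS, 50% dimethylformamide) added overnight at 37 °C, then OD read at 570 nm.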

KBM5 [4] = experiment: Inhibition of TNF-alpha-induced NF-kappaB activation in human KBM5 cells treated for 12 hrs before TNFalpha challenge measured after 30 mins by EMSA; type: cell-based; procedure, shortened: as §1
KBM5 [5] = experiment: Inhibition of NF-kappaB activation in human KBM5 cells at 100 uM treated for 12 hrs before TNFalpha challenge by EMSA; type: cell-based; details: TDE = time-dependent effect; procedure, shortened: as §1
KBM5 [6] = experiment: Inhibition of NF-kappaB activation in human KBM5 cells at 100 uM treated for 12 hrs before TNFalpha challenge measured after 4 hrs by EMSA relative to control; type: cell-based
KBM5 [7] = experiment: Inhibition of NF-kappaB activation in human KBM5 cells at 100 uM treated for 12 hrs before TNFalpha challenge measured after 6 hrs by EMSA relative to control; type: cell-based
Procedure, shortened: (§2)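 Time course: KBM-5 cells (1×10^6/mL) exposed to 100 μM compound for varying times before 0.1 nM TNF for 30 min. Nuclear extracts (15 μg protein) were probed by EMSA with 16 fmol 32P-labeled HIV LTR κB 45-mer for 30 min at 37°C.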

KBM5 [8] = experiment: Inhibition of NF-kappaB activation in human KBM5 cells at 100 uM treated for 12 hrs before TNFalpha challenge measured after 8 hrs by EMSA relative to control; type: cell-based; procedure, shortened: as §2
KBM5 [9] = experiment: Inhibition of NF-kappaB activation in human KBM5 cells at 100 uM treated for 12 hrs before TNFalpha challenge measured after 12 hrs by EMSA relative to control; type: cell-based; procedure, shortened: as §2
[10] = target: Transcription factor p65 (Homo sapiens) (UniProt Q04206); experiment: Inhibition of nuclear DNA binding to NF-kappaB p65 subunit in TNF-alpha-stimulated human KBM5 cells at 10 uM after 30 mins by EMSA relative to control; type: cell-based
Procedure, shortened: (§3)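 Direct DNA-binding test: nuclear extracts from untreated KBM-5 cells or cells given 0.1 nM TNF for 30 min were incubated for 30 min with compound at various concentrations. Binding to a 32P-labeled HIV LTR κB oligonucleotide was then assessed by EMSA.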

[11] = target: Transcription factor p65 (Homo sapiens) (UniProt Q04206); experiment: Inhibition of nuclear DNA binding to NF-kappaB p65 subunit in TNF-alpha-stimulated human KBM5 cells at 25 uM after 30 mins by EMSA relative to control; type: cell-based; procedure, shortened: as §3
[12] = target: Transcription factor p65 (Homo sapiens) (UniProt Q04206); experiment: Inhibition of nuclear DNA binding to NF-kappaB p65 subunit in TNF-alpha-stimulated human KBM5 cells at 50 uM after 30 mins by EMSA relative to control; type: cell-based; procedure, shortened: as §3
[13] = target: Transcription factor p65 (Homo sapiens) (UniProt Q04206); experiment: Inhibition of nuclear DNA binding to NF-kappaB p65 subunit in TNF-alpha-stimulated human KBM5 cells at 100 uM after 30 mins by EMSA relative to control; type: cell-based; procedure, shortened: as §3
KBM5 [14] = experiment: Inhibition of TNF-alpha-induced IKK activation in human KBM5 cells at 100 uM treated for 12 hrs before TNFalpha challenge by immunoprecipitation assay; type: cell-based; details: TDE = time-dependent effect
Procedure, shortened: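 KBM-5 cells (5×10^6/mL) preincubated with 100 μM compound for 12 h, then given 1 nM TNF for the indicated times. IKK immunoprecipitated from whole-cell lysates with anti-IKK-α and assayed at 30°C for 30 min: 50 mM HEPES pH 7.4, 20 mM MgCl2, 2 mM DTT, [32P]ATP, unlabeled ATP, 2 μg GST-IκBα(1-54). Phosphorylated substrate shown by SDS-PAGE/phosphorimaging; total IKK-α/β by immunoblot.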

[15] = Inhibition of cyclin D1 protein expression in TNF-alpha-stimulated human KBM5 cells at 100 uM after 6 to 24 hrs by Western blot analysis; type: functional, cell-based
Procedure, shortened: (§4)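 Western blot: KBM-5 lysates (30 μg protein) separated by SDS-PAGE and probed with anti-cyclin D1, Bcl-2 or VEGF (1:1000). HRP secondary (1:3000) applied for 2 h, detection by ECL, bands quantified by densitometry.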

KBM5 [16] = experiment: Inhibition of Bcl-2 protein expression in TNF-alpha-stimulated human KBM5 cells at 100 uM after 6 to 24 hrs by Western blot analysis; type: functional, cell-based; procedure, shortened: as §4
[17] = Inhibition of VEGF protein expression in TNF-alpha-stimulated human KBM5 cells at 100 uM after 6 to 24 hrs by Western blot analysis; type: functional, cell-based; procedure, shortened: as §4
KBM5 [18] = experiment: Inhibition of TNF-alpha-induced NF-kappaB activation in human KBM5 cells at 100 uM treated for 12 hrs before TNFalpha challenge measured after 30 mins by EMSA; type: cell-based; procedure, shortened: as §1
KBM5 [19] = experiment: Inhibition of NF-kappaB activation in human KBM5 cells at 5 to 100 uM treated for 12 hrs in absence of TNFalpha by EMSA
KBM5 [20] = experiment: Intrinsic activity at IKK in TNF-alpha-stimulated human KBM5 cells at 10 to 100 uM added directly to IKK immune complexes in vitro by immunoprecipitation assay

Sequence of Transcription factor p65 (Homo sapiens) (Q04206 whole entry): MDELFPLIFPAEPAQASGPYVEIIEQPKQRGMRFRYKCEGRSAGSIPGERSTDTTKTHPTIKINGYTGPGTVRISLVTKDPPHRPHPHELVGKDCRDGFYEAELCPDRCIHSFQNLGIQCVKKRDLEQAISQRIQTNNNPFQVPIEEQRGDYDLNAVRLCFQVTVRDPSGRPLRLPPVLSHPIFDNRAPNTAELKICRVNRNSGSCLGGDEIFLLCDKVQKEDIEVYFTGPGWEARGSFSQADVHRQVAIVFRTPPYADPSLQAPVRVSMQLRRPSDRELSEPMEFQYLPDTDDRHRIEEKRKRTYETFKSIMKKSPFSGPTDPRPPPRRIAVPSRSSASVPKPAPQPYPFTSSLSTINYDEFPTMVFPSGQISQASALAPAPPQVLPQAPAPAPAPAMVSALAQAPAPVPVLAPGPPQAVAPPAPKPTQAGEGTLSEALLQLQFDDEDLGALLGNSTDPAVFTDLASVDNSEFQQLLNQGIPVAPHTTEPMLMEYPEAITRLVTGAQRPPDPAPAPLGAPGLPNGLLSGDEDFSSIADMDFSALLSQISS

Compound	fold change (FC) (KBM5 [1])	viability at 100 µM [2]	Activity (KBM5 [3])	inhibition (KBM5 [18])	also measured
CCCCCCCC[C@@H]1COC(C)(C)O[C@@H]1CCOCc1ccccc1	1.4	97%	Active		
CCCCCCCC[C@H](CO)[C@H](O)CCOCc1ccccc1	1.1	97%	Active		
CCCCCCCCCC(=O)N1C(=O)OC[C@@H]1Cc1ccccc1	2.4	97%	Active		
CCCCCCC[C@H](CO)[C@H](O)CCOCc1ccccc1	4.5	98%	Active	100%	inhibition (KBM5 [4]): Dose-dependent effect; inhibition (KBM5 [5]): tde; fold change (FC) (KBM5 [6]): 4.2; fold change (FC) (KBM5 [7]): 3.1; fold change (FC) (KBM5 [8]): 2.5; fold change (FC) (KBM5 [9]): 1; fold change (FC) [10]: 3.8; fold change (FC) [11]: 3.9; fold change (FC) [12]: 3.8; fold change (FC) [13]: 3.9; inhibition (KBM5 [14]): tde; inhibition [15]: Active; inhibition (KBM5 [16]): Active; inhibition [17]: Active; inhibition (KBM5 [19]): inactive; Activity (KBM5 [20]): inactive
CCCCCCCCCCCCCC[C@H]1COC(=O)C[C@H]1O	3.6	95%	Active	30%	
CCCCCCCC[C@H](C(=O)N1C(=O)OC[C@@H]1Cc1ccccc1)[C@H](O)CCOCc1ccccc1	1.3	98%	Active		
